Data published in ChEMBL document CHEMBL1152328, “Alstiphyllanines A-D, indole alkaloids from Alstonia macrophylla” (J Nat Prod, 2009).
In brackets after ≈: the same amount, converted by molar mass.

How the values were obtained:
[1] = system: Plasmodium falciparum; assay: Antiplasmodial activity against Plasmodium falciparum 3D7 infected human erythrocytes by Giemsa staining; format: functional, organism-based
Summary of the method: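 Human malaria parasites were kept in culture, and the test samples were made up as DMSO stock solutions before assay.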

[2] = system: HeLa; assay: Cytotoxicity against human HeLa cells; format: cell-based
[3] = system: Aorta; assay: Vasodilation activity in Wistar rat endothelium-intact thoracic aortic ring assessed as inhibition of phenylepinephrine-induced contraction at 30 uM; format: functional; parameters: scale not given: the % may be the effect or the level left

IC50 [1]	SMILES	IC50 [2]	Activity [3]
0.34 µg/mL	C/C=C1/C[N+]2(C)[C@@H]3C[C@@]45c6cc(OC)ccc6N(C)[C@]4(O3)[C@@H]2C[C@@H]1[C@@]5(COC(=O)c1ccc(OC)c(OC)c1)C(=O)OC (some centres not stated) [ALSTIPHYLLANINE B]	> 25 µg/mL	35%
6.2 µg/mL	C/C=C1/C[N+]2(C)[C@@H]3C[C@@]45c6cc(OC)ccc6N(C)[C@]4(O3)[C@@H]2C[C@@H]1[C@@]5(COC(=O)c1cc(OC)c(OC)c(OC)c1)C(=O)OC (some centres not stated) [ALSTIPHYLLANINE C]	> 25 µg/mL	40%
2.75 µg/mL (≈ 4.53 µM)	C/C=C1/CN2[C@@H]3C[C@@]45c6cc(OC)ccc6N(C)[C@]4(O3)[C@@H]2C[C@@H]1[C@@]5(COC(=O)c1cc(OC)c(OC)c(OC)c1)C(=O)OC [ALSTIPHYLLANINE D]	> 25 µg/mL	42%

SMILES	IC50 [1]	IC50 [2]	Activity [3]
C/C=C1\C[N+]2([O-])[C@H]3C[C@@H]1[C@]1(C(=O)OC)[C@@H](OC(C)=O)[C@]4(C[C@@H]12)c1ccccc1N(C)[C@H]34 [ALSTIPHYLLANINE A]	6.85 µg/mL (≈ 16.1 µM)	> 25 µg/mL	70%
